For data set [1], the target named is Tubulin alpha (Homo sapiens) (UniProt P0DPH7+P68366+Q71U36+P68363+Q9BQE3+Q6PEY2+A6NHL2+Q9NY65). The data set can be described thus: Induction of phenotypic perturbation in human ONS cells assessed as increase in apha tubulin marker at 10 uM after 24 hrs by alpha tubulin staining based assay relative to control. It counts as functional, cell-based. The method in brief: (§1)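 hONS patient cells (line C1 200 08 0013; 1350/well, DMEM/F12 plus 10% FBS) were given 10 μM compound in 0.6% DMSO, with DMSO as control, for 24 h at 37 °C. MitoTracker Orange CMTMRos (400 nM, 30 min) was applied live before 4% PFA fixation. Anti-α-tubulin and anti-LC3b immunofluorescence plus DAPI followed. High-content imaging used six images/well, with cell segmentation, and each feature was expressed as log2 ratio versus DMSO.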

In data set [2] the test system is ONS. The data set can be described thus: Induction of phenotypic perturbation in human ONS cells assessed as increase in mitochondrial marker at 10 uM after 24 hrs by mitotracker orange staining based assay relative to control. It counts as functional, cell-based. The gist of the method: as §1
The subject of data set [3] is ONS. The data set can be described thus: Induction of phenotypic perturbation in human ONS cells assessed as decrease in autophagy markers level in at 10 uM after 24 hrs relative to control. It counts as functional, cell-based. The gist of the method:
(§2)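 Patient-derived hONS cells (Parkinson's line C1 200 08 0013), 1350 cells/well in DMEM/F12 + 10% FBS, exposed to 10 μM compound (0.6% DMSO final; DMSO 0.6% as negative control) for 24 h at 37 °C, 5% CO2. Plate 1: MitoTracker Orange 400 nM, fixed, anti-α-tubulin and anti-LC3b. Plate 2: LysoTracker Red 100 nM, anti-EEA1, CellMask. DAPI on all cells.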

Data set [4] concerns ONS. The data set can be described thus: Induction of phenotypic perturbation in human ONS cells assessed as increase in LC3b marker at 10 uM after 24 hrs by LC3b staining based assay relative to control. It counts as functional, cell-based. The gist of the method:
as §1

The subject of data set [5] is ONS. The data set can be described thus: Induction of phenotypic perturbation in human ONS cells assessed as decrease in EEA1-associated early endosomes level in at 10 uM after 24 hrs by EEA1 staining based assay relative to control. It counts as functional, cell-based. The method in brief: (§3)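 hONS cells from Parkinson's disease patient line C1 200 08 0013, 1350 cells/well in DMEM/F12 with 10% FBS, exposed to 10 μM compound (0.6% DMSO; DMSO alone as control) for 24 h at 37 °C, 5% CO2. Live stain with LysoTracker Red DND-99 (100 nM, 1 h), then PFA fixation, anti-EEA1 immunostaining, DAPI and CellMask. Imaged at 20×, six fields/well, per-cell features given as log2 ratio to DMSO.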

In data set [6] the test system is ONS. The data set can be described thus: Induction of phenotypic perturbation in human ONS cells assessed as increase in lysosome marker at 10 uM after 24 hrs by lysotrack red DND-99 staining based assay relative to control. It is filed as functional, cell-based. The method in brief:
as §3

Data set [7] in a line: Cytotoxicity against human ONS cells derived from parkinsons disease patients assessed as alteration of nuclear parameters at 10 uM. It counts as cell-based. The gist of the method: as §2
Data set [8] in a line: Cytotoxicity against human ONS cells derived from parkinsons disease patients assessed as alteration of cellular parameters at 10 uM. It counts as cell-based. The gist of the method:
as §2

For data set [9], the system named is ONS. The data set can be described thus: Induction of phenotypic perturbation in human ONS cells assessed as decrease in lysosome marker at 10 uM after 24 hrs by lysotrack red DND-99 staining based assay relative to control. It is filed as functional, cell-based.
Data set [10] concerns ONS. The data set can be described thus: Induction of phenotypic perturbation in human ONS cells assessed as increase in EEA1-associated early endosomes level in at 10 uM after 24 hrs by EEA1 staining based assay relative to control. It is filed as functional, cell-based.

SMILES strings stand for the structures. Activity calls are given as the source filed them. The rule behind the calls is not given here.

In the case of `NC(=O)c1c[nH]c2cc(Br)ccc12`, the result (in data set [1]; in the data set with ONS [2]; in the data set with ONS [3]; in the data set on ONS [4]; in the data set with ONS [5]; in the data set on ONS [6]) was Active.

Consider `C[C@@H]1NC(=O)[C@@H](C)C/C=C/[C@H](C)C[C@H](C)OC(=O)C[C@H](c2ccc(O)cc2)NC(=O)[C@@H](Cc2c(Br)[nH]c3ccccc23)N(C)C1=O`, for which the Activity result in [7] and in data set [8] was “Toxic” throughout.

As to `CSc1c(CC(=O)O)[n+](C)cn1C`, the outcome (in data set [1]; in the data set with ONS [2]; in the data set on ONS [4]; in the data set with ONS [5]; in the data set with ONS [6]) was Active.

`N#Cc1cn([C@@H]2O[C@H](CO)[C@@H](O)[C@H]2O)c2ncnc(N)c12`: the outcome in the data set on ONS [3] and in the data set with ONS [5] was Active.

With `C/C1=C\[C@H](C)C[C@H](C)OC(=O)C[C@H](c2ccc(O)cc2)NC(=O)[C@@H](Cc2c(Br)[nH]c3ccccc23)N(C)C(=O)[C@H](C)NC(=O)[C@@H](C)C1` [JASPAMIDE], the Activity result in [7] and in data set [8] was “Toxic” each time.

As for `Cc1cn([C@H]2C[C@H](O)[C@@H](CO)O2)c(=O)[nH]c1=O`, the result with ONS [3] and in the data set on ONS [5] was Active.

With `COc1cc2c3c(c(=O)oc2cc1O)NCCS3(=O)=O`, the result with ONS [9] and with ONS [10] was Active.

`Nc1ncc2ncn([C@@H]3O[C@H](CO)[C@@H](O)[C@H]3O)c2n1`: the result in the data set with ONS [3] and in the data set on ONS [5] was Active.

With `O=C(NC(=O)c1c[nH]c2cc(Br)ccc12)c1c[nH]c2cc(Br)ccc12`, the result (in data set [1]; in the data set on ONS [2]; in the data set on ONS [4]; with ONS [5]; with ONS [6]) was Active.

On to `NC(=O)c1c[nH]c2ncnc(N)c12`, for which, in the data set on ONS [5], the outcome was Active.

As for `N#Cc1cn([C@@H]2O[C@H](CO)[C@@H](O)[C@H]2O)c2nc[nH]c(=O)c12`, the outcome (in data set [1]; in the data set with ONS [2]; in the data set with ONS [4]; in the data set on ONS [5]; in the data set with ONS [6]) was Active.

For `N=C(N)c1c[nH]c2cc(Br)ccc12`, the result (in data set [1]; in the data set with ONS [2]; in the data set with ONS [4]; in the data set with ONS [5]; in the data set on ONS [6]) was Active.

For the molecule `C/C1=C\[C@H](C)C[C@H](C)OC(=O)C[C@H](c2ccc(O)c(Br)c2)NC(=O)[C@@H](Cc2c(Br)[nH]c3ccccc23)N(C)C(=O)[C@H](C)NC(=O)[C@@H](C)C1` [PIPESTELIDE A], the Activity entry in data set [7] and in data set [8] was “Toxic” in each case.

Turning to `COC(=O)c1c[nH]c2ncnc(N)c12`, the result in the data set with ONS [5] was Active.

For the molecule `CNc1nc2nccnc2c(=O)n1C`, the result (in data set [1]; in the data set with ONS [2]; in the data set on ONS [4]; in the data set with ONS [5]; with ONS [6]) was Active.

Consider `N#Cc1c[nH]c2ncnc(N)c12`, for which the outcome in the data set with ONS [5] was Active.

`COC(=O)c1cn([C@@H]2O[C@H](CO)[C@@H](O)[C@H]2O)c2ncnc(N)c12`: the result in the data set with ONS [5] was Active.

For `C/C(=C\[C@H](C)C[C@H](C)O)C[C@H](C)C(=O)N[C@@H](C)C(=O)N(C)[C@H](Cc1c(Br)[nH]c2ccccc12)C(=O)N[C@H](CC(=O)O)c1ccc(O)cc1` [JASPLAKINOLIDE Z1], the outcome (in data set [1]; in the data set with ONS [2]; in the data set on ONS [4]; with ONS [5]; with ONS [6]) was Active. Besides, the Activity result in data set [7] and in [8] was “Toxic” throughout.

As to `NCCc1c[nH]c2cc(Br)ccc12`, the outcome in the data set on ONS [3] and in the data set on ONS [5] was Active.

In the case of `NC(=O)c1cn([C@@H]2O[C@H](CO)[C@@H](O)[C@H]2O)c2ncnc(N)c12`, the outcome in the data set with ONS [3] and in the data set on ONS [5] was Active.

For the molecule `C=C1C[C@H](C)C(=O)N[C@@H](C)C(=O)N(C)[C@H](Cc2c(Br)[nH]c3ccccc23)C(=O)N[C@@H](c2ccc(O)cc2)CC(=O)O[C@@H](C)C[C@@H](C)C1=O` [JASPLAKINOLIDE B], the Activity result in data set [7] and in data set [8] was “Toxic” throughout.

Consider `Nc1nc2c(ncn2[C@@H]2O[C@H](CO)[C@@H](O)[C@H]2O)c(=O)[nH]1`, for which the outcome with ONS [3] and in the data set on ONS [5] was Active.

For `COC(=O)c1c[nH]c2cc(Br)ccc12`, the outcome in the data set with ONS [5] was Active.

The values are drawn from ChEMBL document CHEMBL3797170, “A Grand Challenge: Unbiased Phenotypic Function of Metabolites from Jaspis splendens against Parkinson's Disease” (J Nat Prod, 2016).
